# Counter-ions that a name gives are not always drawn. The source made the active and inactive calls. No cut-off for these calls is given here.
# How the values were obtained:
# MDA-MB-435 = assay: Cytotoxicity against human MDAMB-435 cells assessed as reduction in cell viability measured after 72 hrs by MTS assay; format: functional, cell-based; details: MDA-MB-435, 72 h
# Summary of the method: (§1)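 Cells exposed to test substance for 72 h. Viability read by MTS-based absorbance assay (CellTiter 96 AQueous One Solution) relative to DMSO solvent control. Paclitaxel served as positive control.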
# CWR22R = assay: Cytotoxicity against human 22Rv1 cells assessed as reduction in cell viability measured after 72 hrs by MTT assay; format: functional, cell-based; details: 22Rv1, 72 h
# Summary of the method: (§2)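 Cells grown at 37°C, 5% CO₂ (22Rv1 in RPMI 1640, HCT 116 in McCoy's; 10% FBS, penicillin/streptomycin). Trypsinized, 5000 cells/well seeded, 24 h attachment. DMSO stocks diluted in medium to final 100, 20, 4, 0.8, 0.16 and 0.032 μM; 0.5% DMSO vehicle control. After 72 h, MTT 0.5 mg/mL final for 3 h; formazan dissolved in DMSO, A570. Viability relative to DMSO control; duplicates, three independent experiments; IC50 calculated.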
# HCT-116 = assay: Cytotoxicity against human HCT-116 cells assessed as reduction in cell viability measured after 72 hrs by MTT assay; format: functional, cell-based; details: HCT-116, 72 h; summary of the method: as §2
# OVCAR-3 = assay: Cytotoxicity against human OVCAR-3 cells assessed as reduction in cell viability measured after 72 hrs by MTS assay; format: functional, cell-based; details: OVCAR-3, 72 h; summary of the method: as §1
# [1] = system: Mycobacterium tuberculosis; assay: Antitubercular activity against Mycobacterium tuberculosis H37Rv assessed as inhibition of bacterial growth upto 100 ug/ml; format: functional, organism-based; details: dose <= 100.0 µg/ml
Compound,IC50 (MDA-MB-435),IC50 (CWR22R),IC50 (HCT-116),IC50 (OVCAR-3),Activity [1]
CCCCCCCCCC[C@@H](O)[C@H]1CC[C@H]([C@H]2CC[C@H]([C@H](O)CCCCCCCC[C@H](O)[C@H](O)CCC3=C[C@H](C)OC3=O)O2)O1,4.4 µM,5.5 µM,2.7 µM,3.7 µM,
CCCCCC[C@H](O)CCC[C@H](O)[C@H]1CC[C@H]([C@H]2CC[C@H]([C@H](O)CCCCCCCCCCCCCCC3=C[C@H](C)OC3=O)O2)O1,4.5 µM,5.6 µM,1.2 µM,4.4 µM,
CC[C@]1(O)C[C@@H]2CN(CCc3c([nH]c4ccccc34)[C@@](C(=O)OC)(c3cc4c(cc3OC)N(C)[C@H]3[C@@](O)(C(=O)OC)[C@H](OC(C)=O)[C@]5(CC)C=CCN6CC[C@]43[C@@H]65)C2)C1 [VINBLASTINE SULFATE],,0.001 µM,0.001 µM,,
CCCCCCCCCC[C@H](O)[C@H]1CC[C@H]([C@H]2CC[C@H]([C@H](O)CCCCCCCC[C@H](O)[C@H](O)CCC3=C[C@H](C)OC3=O)O2)O1,4.6 µM,8.3 µM,15 µM,> 10 µM,
CCCCCCCCCC[C@H](O)[C@H]1CC[C@H]([C@H]2CC[C@H]([C@H](O)CCCCCCCC[C@H](O)CCCC3=C[C@H](C)OC3=O)O2)O1,,12.5 µM,10 µM,,
CCCCCCCCCC[C@H](O)[C@H]1CC[C@H]([C@H]2CC[C@H]([C@H](O)CCCCCCCCCCCCC3=C[C@H](C)OC3=O)O2)O1 [BULLANIN],5.3 µM,16.5 µM,29.1 µM,> 10 µM,
CC(=O)O[C@H]1C(=O)[C@@]2(C)[C@H]([C@H](OC(=O)c3ccccc3)[C@]3(O)C[C@H](OC(=O)[C@H](O)[C@@H](NC(=O)c4ccccc4)c4ccccc4)C(C)=C1C3(C)C)[C@]1(OC(C)=O)CO[C@@H]1C[C@@H]2O [PACLITAXEL],0.0026 µM,,,0.0056 µM,
CCCCCCCCCC[C@@H](O)[C@H]1CC[C@H]([C@H]2CC[C@H]([C@H](O)CCCCCCCCC[C@H](O)CCC3=C[C@H](C)OC3=O)O2)O1 [UVARIGRANDIN A],4.1 µM,7 µM,5.5 µM,4.6 µM,
COc1cc([C@@H]2c3cc4c(cc3[C@@H](O[C@@H]3O[C@@H]5CO[C@@H](C)O[C@H]5[C@H](O)[C@H]3O)[C@H]3COC(=O)[C@H]23)OCO4)cc(OC)c1O [ETOPOSIDE],,2.3 µM,1.8 µM,,
CCCCCCCCCC[C@@H](O)[C@H]1CC[C@H]([C@H]2CC[C@H]([C@H](O)CCCCCCCCC[C@@H](O)CCC3=C[C@H](C)OC3=O)O2)O1,4.6 µM,17.5 µM,9.2 µM,3.5 µM,inactive
CCCCCCCCCC[C@@H](O)[C@H]1CC[C@H]([C@H]2CC[C@H]([C@H](O)CCCCCCCCCCCCC3=C[C@H](C)OC3=O)O2)O1 [ISODESAACETYLUVARICIN],4.1 µM,7.8 µM,2.8 µM,> 10 µM,
CCCCCC[C@H](O)CCC[C@H](O)[C@H]1CC[C@H]([C@H]2CC[C@H]([C@H](O)CCCCCCCCC[C@@H](O)CCC3=C[C@H](C)OC3=O)O2)O1,4.4 µM,8.2 µM,1.8 µM,4.5 µM,
CCCCCC[C@H](O)CCC[C@H](O)[C@H]1CC[C@H]([C@H]2CC[C@H]([C@H](O)CCCCCCCCCCCCC3=C[C@H](C)OC3=O)O2)O1 [SQUAMOCIN],4.6 µM,6.4 µM,1.2 µM,4.5 µM,

# Source: ChEMBL document CHEMBL5357028, “Acetogenins from the Stem of Uvaria rufa and Their Cytotoxic Activity” (J Nat Prod, 2024)
